≈ marks a conversion by molar mass, not a printed value.

One molecule from publication PMC4607264 (Developmental and comparative immunology, 2014) can be followed below.

This assay concerns the target DlRBL (Dicentrarchus labrax rhamnose-binding lectin) (Dicentrarchus labrax, UniProt A0A8P4K6Y8). Nature of the assay: inhibition of hemagglutination of rabbit erythrocytes by purified lectin. It counts as biochemical. Conditions: TBS pH 7.4, 5 mM CaCl2; 1% rabbit erythrocytes. The method in brief:
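Purified lectin (250 μg/ml stock, dialysed in TBS) was serially 2-fold diluted in TBS with 0.1% gelatin. Inhibitor series of monosaccharides, disaccharides and yeast mannan were used at decreasing concentrations starting from 100 mM. Rabbit erythrocytes were washed three times in PBS and suspended at 1% in TBS-gelatin, then added in equal volume. Agglutination was scored after 1 h at 37°C.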

For `OC[C@H]1OC(O)[C@H](O)[C@@H](O)[C@H]1O` (stereo partly drawn) [D-galactose], the “Minimum inhibitory concentration” value was 70.0 mM (≈ 12.6 mg/mL).
